Measurements pooled from the literature.
Compare with care: the assays were run in different laboratories.
FGFR3 G697C: Fibroblast growth factor receptor 3 (FGFR3, Homo sapiens, UniProt P22607, G697C)
FGFR3: Fibroblast growth factor receptor 3 (FGFR3, Homo sapiens, UniProt P22607)

| Structure (SMILES) | target | effect on | action | technique | tested at | quantity | value |
| --- | --- | --- | --- | --- | --- | --- | --- |
| O=C(O)[C@@H]1[C@@H](Cn2nnc3ccccc3c2=O)CC[C@H]1C(=O)c1ccc(OCCC2CCOCC2)cc1 | FGFR3 G697C | cell-free assay | – | competition with immobilised ligand | 1 µM | remaining binding | 92% |
| COc1cc2ncnc(Nc3ccc(Oc4ccccc4)cc3C)c2cc1OC | Fibroblast growth factor receptor 3 (FGFR3, Homo sapiens, UniProt P22607, K650E) | enzyme activity | inhibitor | – | 1 µM | inhibition | 0% |
| O=C1NC(=O)c2cc(Nc3ccc(F)cc3)c(Nc3ccc(F)cc3)cc21 | FGFR3 | cell-free assay | – | – | 0.5 µM | remaining signal | 99.7% |
| Cc1nccc(COC(=O)N2C[C@@H]3[C@@H](CNC(=O)c4ccc5[nH]nnc5c4)[C@@H]3C2)n1 | FGFR3 | cell-free assay | – | competition with immobilised ligand | 1 µM | remaining binding | 93% |
| CN(C)c1nccc(-c2cnc3ncccn23)n1 | FGFR3 | binding | – | – | 1 µM | remaining binding | 100% |
| Nc1ncnc2occ(-c3ccc(NC(=O)Nc4cc(C(F)(F)F)ccc4F)cc3)c12 | FGFR3 G697C | cell-free assay | – | – | 20 µM | remaining signal | 1.1% |
| CC(C)(O)[C@H]1CC[C@H](Nc2ccc3ncc(-c4cccc(C(F)(F)F)c4)n3n2)CC1 | FGFR3 | enzyme activity | inhibitor | – | 1 µM | remaining activity | 102% |
| Cc1cc(C)c(-n2ccn3nc(-c4cccnc4)cc23)cc1NC(=O)c1cc(C#N)cc(S(F)(F)(F)(F)F)c1 | FGFR3 | cell-free assay | – | competition with immobilised ligand | 0.1 µM | remaining binding | 95.6% |
| O=C(Nc1cnn(-c2csc(C(=O)NC3COC3)c2)c1)Nc1c(F)cccc1Cl | FGFR3 | enzyme activity | inhibitor | – | 5 µM | remaining activity | 92% |
| Cc1ccc(C(=O)Nc2ccc(CN3CCN(C)CC3)c(C(F)(F)F)c2)cc1C#Cc1cnc2cccnn12 | FGFR3 G697C | cell-free assay | – | – | 23.5 nM | remaining signal | 63% |
| CC1=C(C#N)[C@@H](c2ccc3[nH]nc(C)c3c2)C(C#N)=C(c2ccc(Cl)cc2)N1 | FGFR3 G697C | cell-free assay | – | competition with immobilised ligand | 1 µM | remaining binding | 100% |
| CCCS(=O)(=O)Nc1ccc(F)c(C(=O)c2c[nH]c3ncc(-c4ccc(Cl)cc4)cc23)c1F | FGFR3 | enzyme activity | inhibitor | – | 1 µM | inhibition | < 10% |
| COc1ccnn2ncc(-c3ccnc(N(C)C)n3)c12 | FGFR3 G697C | binding | – | – | 1 µM | remaining binding | 100% |
| Cc1cnc(NC2CCOCC2)nc1-n1cnc(C(=O)NC(CN)c2cc(F)cc(Cl)c2)c1 (stereo not shown) | FGFR3 | enzyme activity | inhibitor | radiometric | 1 µM | remaining activity | 100% |
| CCc1ccccc1C(=O)Nc1n[nH]c2c(C)c(F)c(C3C(C#N)=C(C)N(C)C(C)=C3C#N)cc12 | FGFR3 | cell-free assay | – | competition with immobilised ligand | 1 µM | remaining binding | 93% |
| CCN(CC)CCNC(=O)c1c(C)[nH]c(/C=C2\C(=O)Nc3ccc(F)cc32)c1C | FGFR3 | enzyme activity | inhibitor | – | 0.3 µM | inhibition | 61% |
| C[C@H](c1ccnc(Nc2nc3ccc(-c4cc(N(C)C)ncn4)cc3[nH]2)c1)N1CCN(C(=O)CC(F)(F)F)CC1 | FGFR3 G697C | cell-free assay | – | competition with immobilised ligand | 0.1 µM | remaining binding | 100% |
| CC/C(=N\NC(=O)NCc1cccc(O)c1)c1ccc(O)c(C)c1O | Fibroblast growth factor receptor 3 (FGFR3, Homo sapiens, UniProt P22607, K650M) | enzyme activity | inhibitor | – | 0.1 µM | inhibition | 4.2% |
| C=CC(=O)Nc1cc(Nc2nccc(Nc3cc(Cl)c(F)cc3C(C)(C)O)n2)c(OC)cc1N1CC[C@@H](N(C)C)C1 | FGFR3 | enzyme activity | inhibitor | – | 1 µM | inhibition | 4% |
